Source: PubChem (several laboratories)
SR-BI HDL uptake – inhibitors of mouse SR-BI mediated HDL lipid uptake | ldlA[mSR-BI] CHO cells, DiI-HDL uptake fluorescence, 3 h | inhibition, % at 12.5 µM | Q61009 | hit rate 0.96% among 320,000;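 active = mean replicate inhibition of at least 70% and a set share of replicates each scoring 70 or more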;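 note: 0% = median of neutral control wells and 100% = median of positive control wells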
Target sequence (Q61009 whole entry, looked up): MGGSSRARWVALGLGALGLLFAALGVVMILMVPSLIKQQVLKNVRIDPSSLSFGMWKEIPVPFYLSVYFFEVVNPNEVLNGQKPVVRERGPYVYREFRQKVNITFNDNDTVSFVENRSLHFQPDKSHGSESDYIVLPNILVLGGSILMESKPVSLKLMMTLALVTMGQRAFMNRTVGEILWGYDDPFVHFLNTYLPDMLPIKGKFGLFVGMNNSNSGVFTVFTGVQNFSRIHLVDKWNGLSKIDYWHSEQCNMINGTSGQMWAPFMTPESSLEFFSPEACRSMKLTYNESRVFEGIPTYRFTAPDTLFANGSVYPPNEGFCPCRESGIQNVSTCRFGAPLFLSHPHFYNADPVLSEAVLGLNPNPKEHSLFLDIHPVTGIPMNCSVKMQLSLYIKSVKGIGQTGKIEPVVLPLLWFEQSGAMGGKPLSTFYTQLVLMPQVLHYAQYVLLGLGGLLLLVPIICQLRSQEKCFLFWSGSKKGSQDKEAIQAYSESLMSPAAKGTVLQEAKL
TAG inh – reduces triacylglycerol accumulation in H9c2 cells | Nile Red lipid (TAG) fluorescence; cells loaded with 200 µM oleic acid | inhibition, % at 12.5 µM | hit rate 0.66% among 230,000 | AID 651582;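 active = pattern-corrected inhibition of lipid staining of at least 50% with the nuclear-stain viability signal not falling by more than 50%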;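 note: 0% = DMSO wells and 100% = triacsin C control wells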
SR-BI uptake up – enhances SR-BI lipid uptake from DiI-HDL; CHO ldlA[mSR-BI] cells, DiI-HDL uptake fluorescence, 3 h; 100 = double the neutral-control signal; activation, % at 12.5 µM; hit rate 0.096% among 320,000;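 active = mean replicate activation of at least 60% and every replicate at or above 60%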;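 note: 0% = median plate neutral-control signal and 100% = twice that signal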
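System: CHO ldlA[mSR-BI] cells / Medium: HEPES-buffered (25 mM, pH 7.4) F12 plus 0.5% BSA / Probe or stimulus: labelled HDL, 10 µg/mL / Doses: single compound concentration, delivered by pin transfer / Schedule: 3 h, 37 °C / Measured by: DiI fluorescence, bottom read / Measure: cell-associated DiI fluorescence as measure of HDL uptake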
Vif imaging – blocks HIV Vif function; HEK293T cells, Vif self-association by quenched fluorescence, imaging, 24 h; inhibition, % at 7.49 µM; hit rate 0.35% among 340,000; in the data active = inhibition above about 50%, passing the limit was not always enough
Bfl-1 A1 inh – inhibitors of the anti-apoptotic protein A1, read as caspase activation | MEF A1-2A-BIM cells, Caspase-Glo 3/7 luminescence, 3 h; percent of clofoctol response, vehicle zero | caspase activation, % (test concentration not listed) | hit rate 0.066% among 330,000 | AID 2462;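 active = over half of replicate activation scores above 10%, or exactly half above 10 with the replicate mean above 10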
* marks the source's active call; other numbers are inactive results; i = inactive; u = inconclusive; x = no result shown. Hits are enriched below; roughly 1.6% of the tested compounds scored in any of these assays.

SMILES	SR-BI HDL uptake	TAG inh	SR-BI uptake up	Vif imaging	Bfl-1 A1 inh
CSc1n[nH]c(NC2=CC(=O)CCC2)n1	-10	-8	10	59*	1
CCC(C)(C)NC(=O)C(c1sccc1C)N(Cc1ccco1)C(=O)c1csnn1 (configuration not stated)	-1	x	1	-3	0
O=C(CCC(=O)N1CCOc2ccc(Cl)cc21)NCCCN1CCN(c2ccccc2F)CC1	54	-9	-54	1	0
CC1=NN(C(=O)c2ccc(C)cc2)C(O)(C(F)(F)OC(F)(F)F)C1 (configuration not stated)	89*	-8	-89	0	1
Cn1cc(Cl)c(C(=O)N/N=C/c2ccc3c4c(cccc24)CC3)n1	27	x	-27	16	-2
OCc1cn(-c2ccccc2)nc1-c1ccc(-c2nn(-c3ccccc3)cc2CO)cc1	1	-13	-1	-18	1
CN(C)CCNc1ccc2ncn3c4ccc(O)cc4c(=O)c1c23	-1	75*	1	i	x
COCCn1c(SCC(=O)Nc2ccc(NC(=O)c3ccco3)c(OC)c2)nc2ccccc2c1=O	74*	x	-74	12	1
COc1cccc(N(C(=O)CNC(=O)c2ccco2)C(C(=O)NC2CCCC2)c2cccnc2)c1 (configuration not stated)	x	x	x	10	0
O=C(C[n+]1ccc(-c2cc(C(=O)Nc3cccc(C(F)(F)F)c3)c3ccccc3n2)cc1)c1cccc([N+](=O)[O-])c1	87*	20	-87	4	0
O=C(Nc1cccc(C(=O)O)c1)/C(=C\c1ccc(F)cc1)NC(=O)c1ccco1	x	x	x	64*	-1
Cc1cc(-c2ccccc2)nc(N/N=C/c2ccc([N+](=O)[O-])cc2)n1	73*	x	-73	7	1
COc1cc(-c2coc3c(C(=O)NCc4ccncc4)cccc23)ccc1O	x	-5	x	-24	x
CCC(=O)Oc1ccc(C(=O)Nc2cccc(C(=O)NCC(C)C)c2)cc1	39	x	-39	4	2
O=C(Nc1ccc(-c2cn3c(n2)SCC3)cc1)c1ccc2ccccc2n1	55	24	-55	-7	-2
CCc1cc2c(Sc3nc4ccccc4s3)ncnc2s1	-14	x	14	89*	0
CCN1/C(=C/C=C/c2oc3ccc(-c4ccccc4)cc3[n+]2CC)Oc2ccc(-c3ccccc3)cc21	23	-500	-23	147*	-1
CCCCn1nc(C(=O)N2CCN(S(=O)(=O)c3ccccc3)CC2)c2ccccc2c1=O	-17	0	17	-8	-1
NC(=O)/C(=C\c1cccnc1)NC(=O)c1ccccc1	-5	-31	5	3	1
CCOc1ccc(OCC)c(S(=O)(=O)NCc2ccccc2)c1	55	x	-55	55*	2
CCC1CN(C(=O)NCc2ccccc2)c2cc(C)ccc2O1 (configuration not stated)	14	x	-14	0	0
COc1cc(NC(=O)c2ccc3c(c2)OCCO3)ccc1NC(=O)c1ccccc1Cl	89*	7	-89	-7	1
CC(=O)c1sc(NC(=O)COc2ccc([N+](=O)[O-])cc2)nc1C	17	-11	-17	98*	0
CCSc1ccc(/C(N)=N/OC(=O)c2cccs2)cn1	3	x	x	11	-1
Cc1nn(-c2ccccc2)c(N2CCCC2)c1/C=N/NC(=O)c1cc(-c2ccccc2)nc2ccccc12	88*	x	-88	0	1
SMILES	SR-BI HDL uptake	TAG inh	SR-BI uptake up	Vif imaging	Bfl-1 A1 inh
O=C(NCC1CC1)NC(=O)c1c(F)cccc1Cl	-6	x	6	50*	1
CCOc1ccc(/C(O)=C2\C(=O)C(=O)N(c3ccccn3)C2c2ccccc2F)c(C)c1 (configuration not stated)	x	-22	x	x	x
Cc1nn(Cc2c(Cl)cccc2Cl)c(C)c1NC(=O)c1cn(-c2ccccc2)nc1-c1ccccc1	23	50*	-23	2	13*
CCOC(=O)c1c(C)[nH]c(C(=O)N/N=C/c2ccc(OC)c(OC)c2)c1C	34	x	-34	-6	1
Cc1ccc(C(C)C)c(OCc2ccc(C(=O)N/N=C/c3cccc(O)c3O)cc2)c1	136*	x	-136	4	0
O=C1c2ccccc2[C@@H]2C[C@@H](O)[C@H](Nc3cccc4ccccc34)CCN12	11	3	-11	83*	x
CCOC(=O)c1c(C)[nH]c(C(=O)N/N=C/c2cc([N+](=O)[O-])ccc2O)c1C	86*	x	-86	9	0
Cn1ncc2c(O/N=C(\N)c3ccc(C(C)(C)C)cc3)ncnc21	4	86*	-4	-40	1
COc1cc2[nH]c(C(=O)Nc3ccc4c(c3)OCCO4)cc2c(OC)c1OC	86*	x	-86	-6	-2
CCOc1ccc(NC(=S)N2CCN(S(=O)(=O)c3ccc(OC)cc3)CC2)cc1	12	11	-12	-2	0
CCOC(OCC)c1cn(Cc2ccc3c(c2)C(=O)c2ccccc2C3=O)nn1	x	x	x	x	-1
CC1(C(=O)NS(=O)(=O)c2ccc(Cl)s2)CCN1C(=O)Cc1ccccc1Cl (configuration not stated)	x	-9	x	-1	x
Nc1ccc(CSc2ccc(Cl)cc2)cc1	17	17	-17	-1	0
CC1CC(C)CN(CCC(=O)Nc2ccc(Br)cc2)C1 (configuration not stated)	-12	18	12	u	0
COc1ccccc1C(=O)Nc1ccc(Oc2nnc(-c3ccc(C)cc3)c3ccccc23)cc1	84*	x	-84	3	-1
Cc1ccccc1CN1CCN(c2ccc(S(=O)(=O)N3CCCC3)cn2)CC1	-5	2	5	-3	-1
CCOC(=O)C1=CCN(S(C)(=O)=O)C1c1ccc(C)cc1 (configuration not stated)	x	x	x	34	x
O=C1/C(=C/c2cccc([N+](=O)[O-])c2)CCc2ccccc21	-4	x	4	136*	0
Cc1cc(O)c(C(=O)/C=C/c2ccc(Cl)cc2)c(=O)o1	24	x	-24	-10	-1
Cc1ccc(C(=O)NNC(=O)c2cc3ccccc3cc2O)cc1	123*	x	-123	-3	-5
COC(=O)c1ccc(OCC2c3cc(OC)c(OC)cc3CCN2C(C)=O)cc1 (configuration not stated)	-5	0	5	-11	-1
CN(c1cccc(NC(=O)CN(c2ccc(C34CC5CC(CC(C5)C3)C4)cc2)S(C)(=O)=O)c1)S(C)(=O)=O	-76	x	76*	-9	1
COc1cc(NC(=O)c2ccc(Cl)cc2Cl)ccc1NC(=O)c1cccs1	73*	17	-73	-18	0
